Measurements: ChEMBL document CHEMBL5042469, “Unique Molecular Interaction with the Histone Deacetylase 6 Catalytic Tunnel: Crystallographic and Biological Characterization of a Model Chemotype” (J Med Chem, 2021)

Experiments:
[1] = molecular target: Histone deacetylase 5 (Homo sapiens, UniProt Q9UQL6); assay: Inhibition of full length human HDAC5 using FAM-labeled acetylated peptide as substrate by electrophoretic mobility shift assay
How it was run: (§1)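 Full-length human HDAC isoform enzymatic assay by electrophoretic mobility shift, using a FAM-labelled acetylated peptide substrate. […] Values are the mean of duplicate experiments with 95% confidence intervals.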

[2] = molecular target: Histone deacetylase 2 (Homo sapiens, UniProt Q92769); assay: Inhibition of full length human HDAC2 using FAM-labeled acetylated peptide as substrate by electrophoretic mobility shift assay; how it was run: as §1
Histone deacetylase 2, sequence (Q92769 whole entry): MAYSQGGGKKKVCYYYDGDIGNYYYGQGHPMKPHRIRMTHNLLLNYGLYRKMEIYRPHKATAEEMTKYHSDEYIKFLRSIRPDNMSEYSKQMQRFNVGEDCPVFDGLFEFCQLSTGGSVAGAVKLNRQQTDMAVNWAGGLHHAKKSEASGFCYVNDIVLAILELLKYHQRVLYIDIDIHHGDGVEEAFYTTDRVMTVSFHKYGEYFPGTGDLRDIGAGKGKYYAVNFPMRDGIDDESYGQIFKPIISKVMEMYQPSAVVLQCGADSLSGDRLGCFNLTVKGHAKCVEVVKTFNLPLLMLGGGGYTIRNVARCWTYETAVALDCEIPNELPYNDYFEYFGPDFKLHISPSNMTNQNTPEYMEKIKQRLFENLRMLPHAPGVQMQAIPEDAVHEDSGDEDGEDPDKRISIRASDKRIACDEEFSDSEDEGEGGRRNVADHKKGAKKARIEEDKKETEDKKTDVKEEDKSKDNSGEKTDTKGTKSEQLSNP

[3] = molecular target: Polyamine deacetylase HDAC10 (Homo sapiens, UniProt Q969S8); assay: Inhibition of full length human HDAC10 using FAM-labeled acetylated peptide as substrate by electrophoretic mobility shift assay; how it was run: as §1
Polyamine deacetylase HDAC10, sequence (Q969S8 whole entry): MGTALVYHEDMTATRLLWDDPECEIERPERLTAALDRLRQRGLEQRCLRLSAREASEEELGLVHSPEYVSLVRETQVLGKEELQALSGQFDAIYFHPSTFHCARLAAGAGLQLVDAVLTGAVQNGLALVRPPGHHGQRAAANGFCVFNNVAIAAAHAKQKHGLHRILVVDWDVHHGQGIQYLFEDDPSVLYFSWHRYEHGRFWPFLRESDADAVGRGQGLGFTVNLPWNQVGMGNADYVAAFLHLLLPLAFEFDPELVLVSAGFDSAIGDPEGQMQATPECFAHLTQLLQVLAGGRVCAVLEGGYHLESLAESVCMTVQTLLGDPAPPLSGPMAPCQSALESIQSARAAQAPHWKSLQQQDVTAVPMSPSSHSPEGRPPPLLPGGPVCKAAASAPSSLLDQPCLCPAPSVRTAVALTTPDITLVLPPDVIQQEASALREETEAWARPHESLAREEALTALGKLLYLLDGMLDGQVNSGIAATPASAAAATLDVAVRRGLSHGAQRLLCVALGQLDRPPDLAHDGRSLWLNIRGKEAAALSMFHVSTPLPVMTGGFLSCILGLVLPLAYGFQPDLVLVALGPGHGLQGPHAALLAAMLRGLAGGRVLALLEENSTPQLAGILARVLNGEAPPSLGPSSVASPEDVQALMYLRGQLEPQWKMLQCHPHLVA

[4] = test system: MV4-11; assay: Induction of apoptosis in human MV4-11 cells assessed as viable cells at 1 uM incubated for 15 mins by Annexin-V/FITC staining based FACS analysis (reference value: 35.53%); type: functional; details: MV4-11, 0.25 h, read-out: Activity
How it was run: (§2)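 MV4-11 cells were dosed, then washed twice in cold PBS and resuspended in binding buffer at 1×10^6 cells/mL. Cells were stained with FITC-annexin V and propidium iodide for 15 min in the dark, diluted with binding buffer and analysed by flow cytometry within 1 h. Quadrants: LL viable, LR early apoptotic, UR late apoptotic. Duplicate experiments averaged; DMSO control.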

[5] = test system: MV4-11; assay: Induction of apoptosis in human MV4-11 cells assessed as viable cells at 2 uM incubated for 15 mins by Annexin-V/FITC staining based FACS analysis (reference value: 35.53%); type: functional; details: MV4-11, 0.25 h, read-out: Activity; how it was run: as §2
[6] = test system: MV4-11; assay: Induction of apoptosis in human MV4-11 cells assessed as viable cells at 4 uM incubated for 15 mins by Annexin-V/FITC staining based FACS analysis (reference value: 35.53%); type: functional; details: MV4-11, 0.25 h, read-out: Activity; how it was run: as §2
[7] = test system: MV4-11; assay: Induction of apoptosis in human MV4-11 cells assessed as early apoptotic cells at 0.50 uM incubated for 15 mins by Annexin-V/FITC staining based FACS analysis (reference value: 0.70%); type: functional; details: dose 0.5 µM, 0.25 h; how it was run: as §2
[8] = test system: MV4-11; assay: Induction of apoptosis in human MV4-11 cells assessed as early apoptotic cells at 4 uM incubated for 15 mins by Annexin-V/FITC staining based FACS analysis (reference value: 0.70%); type: functional; details: 0.25 h; how it was run: as §2
[9] = test system: MV4-11; assay: Induction of apoptosis in human MV4-11 cells assessed as late apoptotic cells at 0.50 uM incubated for 15 mins by Annexin-V/FITC staining based FACS analysis (reference value: 4.17%); type: functional; details: dose 0.5 µM, 0.25 h; how it was run: as §2
[10] = test system: MV4-11; assay: Induction of apoptosis in human MV4-11 cells assessed as late apoptotic cells at 1 uM incubated for 15 mins by Annexin-V/FITC staining based FACS analysis (reference value: 4.17%); type: functional; details: 0.25 h; how it was run: as §2
[11] = test system: MV4-11; assay: Induction of apoptosis in human MV4-11 cells assessed as late apoptotic cells at 2 uM incubated for 15 mins by Annexin-V/FITC staining based FACS analysis (reference value: 4.17%); type: functional; details: 0.25 h; how it was run: as §2
[12] = test system: MV4-11; assay: Induction of apoptosis in human MV4-11 cells assessed as late apoptotic cells at 4 uM incubated for 15 mins by Annexin-V/FITC staining based FACS analysis (reference value: 4.17%); type: functional; details: 0.25 h; how it was run: as §2
[13] = Stability in mouse plasma measured assessed as compound remaining after 60 mins; type: ADME, cell-free; details: read-out: Stability
[14] = Stability in human whole blood assessed as compound remaining measured after 15 mins; type: ADME, tissue-based; details: read-out: Stability
[15] = Half life in mouse plasma incubated for 1 hr; type: ADME, cell-free
How it was run: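 Compound was incubated in mouse plasma or in pooled human whole blood. […] Triplicate studies, averaged.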

[16] = molecular target: T1, Protein deacetylase HDAC6 (Homo sapiens) (UniProt Q9UBN7); assay: Binding affinity to human HDAC6 assessed as residence time by two-step reversible inhibition model
T1 sequence (whole entry): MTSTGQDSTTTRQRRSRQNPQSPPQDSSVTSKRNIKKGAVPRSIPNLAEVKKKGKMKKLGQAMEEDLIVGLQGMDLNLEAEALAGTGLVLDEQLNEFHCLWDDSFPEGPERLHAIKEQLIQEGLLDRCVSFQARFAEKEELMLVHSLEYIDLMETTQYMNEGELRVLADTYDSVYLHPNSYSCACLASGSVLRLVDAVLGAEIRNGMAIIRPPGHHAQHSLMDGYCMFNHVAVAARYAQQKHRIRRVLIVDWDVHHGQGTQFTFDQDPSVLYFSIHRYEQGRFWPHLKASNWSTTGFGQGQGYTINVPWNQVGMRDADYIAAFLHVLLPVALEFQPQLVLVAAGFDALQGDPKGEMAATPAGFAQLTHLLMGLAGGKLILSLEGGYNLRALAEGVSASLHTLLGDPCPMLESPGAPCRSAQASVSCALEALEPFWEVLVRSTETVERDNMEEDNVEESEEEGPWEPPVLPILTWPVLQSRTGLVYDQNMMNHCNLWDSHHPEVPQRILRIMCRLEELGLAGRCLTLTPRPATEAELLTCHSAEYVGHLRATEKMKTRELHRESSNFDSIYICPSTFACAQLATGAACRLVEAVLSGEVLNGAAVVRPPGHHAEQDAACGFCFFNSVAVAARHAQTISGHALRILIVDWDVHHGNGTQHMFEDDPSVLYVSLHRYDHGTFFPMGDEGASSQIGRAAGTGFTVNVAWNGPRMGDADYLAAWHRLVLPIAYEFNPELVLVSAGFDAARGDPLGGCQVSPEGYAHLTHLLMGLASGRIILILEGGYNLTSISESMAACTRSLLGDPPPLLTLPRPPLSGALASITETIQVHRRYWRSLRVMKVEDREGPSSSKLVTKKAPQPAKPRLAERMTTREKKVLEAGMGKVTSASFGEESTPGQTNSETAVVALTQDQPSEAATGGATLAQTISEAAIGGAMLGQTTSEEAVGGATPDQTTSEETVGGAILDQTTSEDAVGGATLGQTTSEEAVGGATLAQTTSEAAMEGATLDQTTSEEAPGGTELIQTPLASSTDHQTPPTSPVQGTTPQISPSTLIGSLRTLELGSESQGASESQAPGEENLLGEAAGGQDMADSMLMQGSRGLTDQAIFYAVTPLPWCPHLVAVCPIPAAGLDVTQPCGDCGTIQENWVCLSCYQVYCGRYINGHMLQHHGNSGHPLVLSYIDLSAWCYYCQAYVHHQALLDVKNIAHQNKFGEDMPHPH

[17] = test system: MV4-11; assay: Induction of apoptosis in human MV4-11 cells assessed as viable cells at 0.25 uM incubated for 15 mins by Annexin-V/FITC staining based FACS analysis (reference value: 84.58%); type: functional; details: MV4-11, 0.25 h, read-out: Activity; how it was run: as §2
[18] = test system: MV4-11; assay: Induction of apoptosis in human MV4-11 cells assessed as early apoptotic cells at 0.25 uM incubated for 15 mins by Annexin-V/FITC staining based FACS analysis (reference value: 7.28%); type: functional; how it was run: as §2
[19] = test system: MV4-11; assay: Induction of apoptosis in human MV4-11 cells assessed as early apoptotic cells at 2 uM incubated for 15 mins by Annexin-V/FITC staining based FACS analysis (reference value: 7.28%); type: functional; details: 0.25 h; how it was run: as §2
[20] = test system: MV4-11; assay: Induction of apoptosis in human MV4-11 cells assessed as late apoptotic cells at 1 uM incubated for 15 mins by Annexin-V/FITC staining based FACS analysis (reference value: 4.36%); type: functional; details: 0.25 h; how it was run: as §2

Histone deacetylase 5, sequence (Q9UQL6 whole entry, canonical isoform): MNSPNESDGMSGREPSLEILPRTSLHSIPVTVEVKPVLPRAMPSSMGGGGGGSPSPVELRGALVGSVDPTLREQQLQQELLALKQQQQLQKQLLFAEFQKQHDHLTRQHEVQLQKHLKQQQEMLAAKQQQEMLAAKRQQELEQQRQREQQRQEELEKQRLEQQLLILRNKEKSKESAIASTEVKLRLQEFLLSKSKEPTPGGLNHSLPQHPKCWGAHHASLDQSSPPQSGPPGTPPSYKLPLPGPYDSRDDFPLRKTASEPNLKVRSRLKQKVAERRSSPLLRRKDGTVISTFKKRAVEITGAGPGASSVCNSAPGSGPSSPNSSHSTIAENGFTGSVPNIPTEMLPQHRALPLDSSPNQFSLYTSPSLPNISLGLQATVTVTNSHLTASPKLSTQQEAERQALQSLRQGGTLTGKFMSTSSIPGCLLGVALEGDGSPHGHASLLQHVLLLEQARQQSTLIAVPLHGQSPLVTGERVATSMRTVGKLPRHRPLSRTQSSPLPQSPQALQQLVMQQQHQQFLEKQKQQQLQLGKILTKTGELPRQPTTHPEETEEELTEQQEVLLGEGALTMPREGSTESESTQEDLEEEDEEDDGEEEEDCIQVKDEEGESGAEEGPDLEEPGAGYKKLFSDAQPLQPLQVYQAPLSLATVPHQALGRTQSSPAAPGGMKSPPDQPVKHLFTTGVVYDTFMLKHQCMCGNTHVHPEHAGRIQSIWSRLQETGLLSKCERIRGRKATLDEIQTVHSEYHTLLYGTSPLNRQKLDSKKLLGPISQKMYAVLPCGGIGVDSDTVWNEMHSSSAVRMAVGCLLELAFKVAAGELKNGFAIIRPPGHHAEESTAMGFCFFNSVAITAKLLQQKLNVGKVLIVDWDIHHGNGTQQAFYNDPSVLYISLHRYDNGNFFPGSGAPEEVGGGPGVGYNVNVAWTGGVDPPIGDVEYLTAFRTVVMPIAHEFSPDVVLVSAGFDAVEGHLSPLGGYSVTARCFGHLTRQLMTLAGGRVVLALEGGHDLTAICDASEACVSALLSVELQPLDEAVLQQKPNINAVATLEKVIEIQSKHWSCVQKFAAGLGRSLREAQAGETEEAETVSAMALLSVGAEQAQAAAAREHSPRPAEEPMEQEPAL

IC50 [1] | IC50 [2] | IC50 [3] | remaining at 1 h [13] | remaining at 0.25 h [14] | t1/2 [15] | TIME [16] | SMILES | viability at 1 µM [4] | viability at 2 µM [5] | viability at 4 µM [6] | Activity [7] | Activity [8] | Activity [9] | Activity [10] | Activity [11] | Activity [12] | viability at 0.25 µM [17] | Activity [18] | Activity [19] | Activity [20]
8.65 µM | 4.97 µM | 0.572 µM | 68% | 88% | 1.83 h | 2.37 h | O=C(NO)c1ccc(CN(Cc2cccnc2)S(=O)(=O)c2cc(F)c(F)c(F)c2F)cc1 | 17.1% | 9.59% | 7.96% | 1.24% | 2.55% | 5.46% | 6.87% | 15.44% | 19.29% |  |  |  | 
 |  |  |  |  |  |  | O=C(CCCCCCNC(=O)c1cnc(N(c2ccccc2)c2ccccc2Cl)nc1)NO [CITARINOSTAT] |  |  |  |  |  |  |  |  |  | 84.3% | 7.93% | 27.95% | 9.54%
